Published values pooled from the literature.
Each line is one published result; the experiments were not run side by side.
Target: Serine/threonine-protein kinase haspin (HASPIN, Homo sapiens, UniProt Q8TF76)
Residues used in one study (Q8TF76 1-798): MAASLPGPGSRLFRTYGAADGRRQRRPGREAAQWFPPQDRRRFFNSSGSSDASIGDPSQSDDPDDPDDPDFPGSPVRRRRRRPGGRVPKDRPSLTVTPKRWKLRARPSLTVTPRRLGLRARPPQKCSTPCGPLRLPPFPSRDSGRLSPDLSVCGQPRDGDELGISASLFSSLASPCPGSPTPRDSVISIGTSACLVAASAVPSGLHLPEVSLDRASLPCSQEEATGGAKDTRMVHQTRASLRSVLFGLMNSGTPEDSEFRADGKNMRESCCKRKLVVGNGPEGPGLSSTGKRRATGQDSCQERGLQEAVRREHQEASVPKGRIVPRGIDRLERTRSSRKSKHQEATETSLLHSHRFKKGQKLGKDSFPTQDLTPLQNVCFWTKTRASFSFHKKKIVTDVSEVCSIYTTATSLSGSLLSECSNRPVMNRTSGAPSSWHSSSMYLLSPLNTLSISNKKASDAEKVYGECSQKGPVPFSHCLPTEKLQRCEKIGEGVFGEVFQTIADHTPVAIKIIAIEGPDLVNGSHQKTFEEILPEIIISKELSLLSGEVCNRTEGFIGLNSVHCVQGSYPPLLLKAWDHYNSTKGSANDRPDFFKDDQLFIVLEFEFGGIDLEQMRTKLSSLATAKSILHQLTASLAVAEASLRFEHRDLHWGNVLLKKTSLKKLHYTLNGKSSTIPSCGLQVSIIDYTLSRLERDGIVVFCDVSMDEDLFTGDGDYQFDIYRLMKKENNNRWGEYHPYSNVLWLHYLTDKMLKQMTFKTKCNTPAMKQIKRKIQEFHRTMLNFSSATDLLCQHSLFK

Compound	test	setting	quantity	result
Cn1cncc1C1=CN(c2ncnc3[nH]cnc23)CCS1	enzyme activity, inhibitor, radiometric	2 µM	inhibition	88.4%
O=C(Nc1cnn(-c2csc(C(=O)NC3COC3)c2)c1)Nc1ccccc1Cl	enzyme activity, inhibitor	5 µM	remaining activity	112%
Cc1ccc(C(=O)Nc2ccc(CN3CCN(C)CC3)c(C(F)(F)F)c2)cc1C#Cc1cnc2cccnn12	enzyme activity	23.5 nM	remaining activity	86%
Nc1ncnc2occ(-c3ccc(NC(=O)Nc4cc(C(F)(F)F)ccc4F)cc3)c12	cell-free assay	20 µM	remaining signal	43%
CNC(=O)c1cc(Oc2ccc(NC(=O)Nc3ccc(Cl)c(C(F)(F)F)c3)cc2)ccn1	enzyme activity, inhibitor	0.3 µM	inhibition	8%
Cc1c(C(=O)O)cc(-c2ccc(C3CCNCC3)cc2)c2ccc(-c3ccc(C(F)(F)F)cc3)cc12	cell-free assay, competition with immobilised ligand	1 µM	remaining binding	100%
CCN(CC)c1ccc(C2=NNC(=O)CC2C)cc1[N+](=O)[O-] (stereo not shown)	enzyme activity, inhibitor	10 µM	remaining activity	106%
Cc1ccc(Nc2nccc(N(C)c3ccc4c(C)n(C)nc4c3)n2)cc1S(N)(=O)=O	enzyme activity, inhibitor	0.3 µM	inhibition	0%
COc1cc(-c2cc(-c3ccc(N4CCNCC4)cc3)cnc2C)cc(OC)c1OC	enzyme activity, inhibitor	0.1 µM	inhibition	3%
CN(C)C(=O)Cn1cc(-c2nc([C@@](C)(c3ccc(-c4cnc(N)nc4)cc3)C3CC3)no2)cn1	cell-free assay, competition with immobilised ligand	1 µM	remaining binding	100%
O=C1NC(=O)c2cc(Nc3ccc(F)cc3)c(Nc3ccc(F)cc3)cc21	cell-free assay	0.5 µM	remaining signal	95.1%
CCCCN(CCCC)C(=O)CN1C[C@@H](c2cc(OC)c3c(c2)OCO3)[C@H](C(=O)O)[C@H]1CC(C)(C)CCC	cell-free assay, competition with immobilised ligand	1 µM	remaining binding	100%
CC(C)(C)c1nc(-c2cccc(NS(=O)(=O)c3c(F)cccc3F)c2F)c(-c2ccnc(N)n2)s1	enzyme activity, inhibitor, radiometric	1 µM	remaining activity	147%
O=c1c2ccccc2[nH]c(=S)n1CCN1CCC(=C(c2ccc(F)cc2)c2ccc(F)cc2)CC1	enzyme activity, inhibitor	0.5 µM	remaining activity	95.4%
Cn1cnc(Br)c1C1=CN(c2ncnc3[nH]cnc23)CCS1	enzyme activity, inhibitor, radiometric	2 µM	inhibition	88.8%
O=C(Nc1cnn(-c2csc(C(=O)NC3COC3)c2)c1)Nc1c(F)cccc1Cl	enzyme activity, inhibitor	5 µM	remaining activity	111%
O=C1Nc2ccc(Cl)cc2C1=Cc1cc(Cl)c(O)c(Cl)c1	cell-free assay	0.5 µM	remaining signal	8.65%
CC(=O)Nc1c(C(C)=O)c(=O)n(C)c2nc(-c3ccc(Cl)cc3Cl)c(-c3ccc(Cl)cc3)cc12	cell-free assay, competition with immobilised ligand	1 µM	remaining binding	100%
Cc1ccc(NC(=O)c2ccc(C)c(C(F)(F)F)c2)cc1C#Cc1nn(C2CCC(O)CC2)c2ncnc(N)c12 (stereo not shown)	cell-free assay	10 µM	remaining signal	93%
CCCOc1ccc([C@H]2[C@H](C(=O)O)[C@@H](c3ccc4c(c3)OCO4)CN2CC(=O)Nc2c(CC)cccc2CC)cc1	cell-free assay, competition with immobilised ligand	1 µM	remaining binding	62%
CC/C(=N\NC(=O)NCc1cccc(O)c1)c1ccc(O)c(C)c1O	enzyme activity, inhibitor	0.1 µM	inhibition	-0.2%
O=c1cc(-c2cccc3c2Sc2ccccc2S3)oc(N2CCOCC2)c1	enzyme activity, inhibitor	0.5 µM	remaining activity	106%
COc1ccc2c(O[C@@H]3C[C@H]4C(=O)N[C@]5(C(=O)O)CC5/C=C\CCCCC[C@H](NC(=O)OC5CCCC5)C(=O)N4C3)cc(-c3csc(NC(=O)C(C)C)n3)nc2c1C (stereo partly shown)	cell-free assay, competition with immobilised ligand	1 µM	remaining binding	97%
COc1cc2nccc(Oc3ccc(NC(=S)NC(=O)c4ccccc4C)cc3)c2cc1OC	enzyme activity, inhibitor	0.5 µM	remaining activity	95.9%
CNCc1ccccc1-c1csc([C@@H](C)Nc2nc(C)nc3cc(OC)c(OC)cc23)c1	cell-free assay, competition with immobilised ligand	1 µM	remaining binding	98%
